These results are taken from ChEMBL document CHEMBL6153049, “Functionalized regioisomers of the natural product phenazines myxin and iodinin as potent inhibitors of Mycobacterium tuberculosis and human acute myeloid leukemia cells” (Eur J Med Chem, 2025).

Data set [1] is described as follows: Cytotoxicity against rat NRK cells assessed as inhibition of cell viability measured after 24 hrs by WST-1 assay. The class given is toxicity, cell-based. The method in brief: (§1)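 NRK and H9c2 seeded at 5000 cells/well in DMEM with 10 % FBS, 0.2 mM L-glutamine, penicillin/streptomycin. Compounds dissolved in DMSO; 24 h exposure. Viability read by WST-1. Hoechst 33342 nuclear morphology was checked after fixation. IC50 from four-parameter regression of WST-1 signal. Cells were mycoplasma-tested.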
On the technique in general: Tetrazolium assays rely on reduction of a dye to a coloured formazan, in cell work by metabolically active cells.

A further data set has as its system MOLM-13. Nature of the data set: Cytotoxicity against human MOLM-13 cells assessed as inhibition of cell viability measured after 24 hrs by WST-1 assay. The class given is functional, cell-based. Particulars: MOLM-13, 24 h. The method in brief:
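MOLM-13 seeded at 30,000 cells/well in RPMI with 10 % FBS, 0.2 mM L-glutamine, penicillin/streptomycin. Compounds dissolved in DMSO; 24 h exposure. Viability read by WST-1. Nuclear morphology checked with Hoechst 33342 after formaldehyde fixation. IC50 from four-parameter regression of WST-1 signal. Cells were mycoplasma-tested.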

Data set [2] is described as follows: Cytotoxicity against rat H9c2 cells assessed as inhibition of cell viability measured after 24 hrs by WST-1 assay. Format: toxicity, cell-based. The method, boiled down: as §1
Data set [3] has as its system Mycobacterium tuberculosis. Nature of the data set: Antimycobacterial activity against drug-sensitive Mycobacterium tuberculosis H37Rv assessed as bacterial growth inhibition measured after 1 week by MABA assay. The class given is functional, organism-based. The note with it: 168 h. The method in brief: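 Colonies grown on 7H10+OADC agar at 37 °C, then to mid-log in 7H9+OADC; about 4×10^5 CFU/mL inoculated into 7H9 with escalating compound concentrations. Incubated 37 °C for 1 week, then resazurin (0.6 mM in PBS) mixed 8:5 with 20 % Tween 80 was added and incubated overnight at 37 °C. Fluorescent resorufin read-out gave IC50.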
In general terms: The colour change of resazurin is a common sign of viable cells or microbes.

The IC50 is the concentration needed to halve the response being measured. Take `[O-][n+]1c2cccc(O)c2[n+]([O-])c2cccc(O)c21`: the 50% inhibitory concentration (IC50) at 24 h in data set [1] and in data set [2] was more than 50 µM in each case. Moreover, the results for the IC50 (in the data set with MOLM-13; in data set [3]) were 2 µM and 0.17 µM, respectively.
Take `CCOCOc1cc(O)c2c(c1)[n+]([O-])c1ccccc1[n+]2[O-]`: the IC50 at 24 h in data set [1] and in data set [2] was more than 25 µM each time. The half-inhibitory concentration (IC50) in the data set on MOLM-13 came out at 3.8 µM; in data set [3], 0.02 µM.
As for `CCOCOc1cc(OC)c2c(c1)[n+]([O-])c1ccccc1[n+]2[O-]`, the half-inhibitory concentration (IC50) at 24 h in data set [1] and in data set [2] was more than 25 µM each time. Moreover, the half-inhibitory concentration (IC50) amounted to 5.1 µM in the data set on MOLM-13 and 0.06 µM in data set [3].
Regarding `COc1cc(OC)c2c(c1)[n+]([O-])c1ccccc1[n+]2[O-]`, the results for the 50% inhibitory concentration (IC50) at 24 h in data set [1] and in data set [2] were 46 µM and 108 µM, respectively. The results for the concentration for half-maximal inhibition (IC50) (in the data set on MOLM-13; in data set [3]) were 6 µM and 0.12 µM, respectively.
On the same counts, the results for `CCOc1cc(O)c2c(c1)[n+]([O-])c1ccccc1[n+]2[O-]` are 87 µM, 103 µM, 2 µM and 0.04 µM.
For `COc1cccc2c1[n+]([O-])c1ccccc1[n+]2[O-]` the same measures were 32 µM, 12 µM, 1.4 µM and 0.04 µM.
With `CC(=O)Oc1cc(O)c2c(c1)[n+]([O-])c1ccccc1[n+]2[O-]`, the half-maximal inhibitory concentration (IC50) with MOLM-13 was 16 µM; in data set [3], 0.85 µM.
On the same counts, the results for `[O-][n+]1c2ccccc2[n+]([O-])c2c(O)cc(O)cc21` are 11 µM and 0.56 µM.
Regarding `[O-][n+]1c2ccccc2[n+]([O-])c2c(O)cccc21`, the IC50 at 24 h in data set [1] was 79 µM; in data set [2], more than 100 µM. In addition, the IC50 in the data set with MOLM-13 stood at 11 µM; in data set [3], 0.26 µM.
For `COc1cc(O)cc2c1[n+]([O-])c1ccccc1[n+]2[O-]` the same measures were more than 100 µM, more than 200 µM, more than 100 µM and 1.91 µM.
Take `COc1cc2c(cc1O)[n+]([O-])c1ccccc1[n+]2[O-]`: the values for the concentration for half-maximal inhibition (IC50) (with MOLM-13; in data set [3]) were more than 100 µM and 11.1 µM, respectively.
For `[O-][n+]1c2ccccc2[n+]([O-])c2cc(O)c(O)cc21`, the half-inhibitory concentration (IC50) (in the data set with MOLM-13; in data set [3]) was more than 50 µM in each case.
Take `CCOC(=O)COc1cc(OC)cc2c1[n+]([O-])c1ccccc1[n+]2[O-]`: the IC50 at 24 h amounted to 14 µM in data set [1] and 19 µM in data set [2]. Besides, the concentration for half-maximal inhibition (IC50) with MOLM-13 came out at 1.4 µM; in data set [3] it was 2.41 µM.
On the same counts, the results for `COc1cccc2c1[n+]([O-])c1cccc(O)c1[n+]2[O-]` are 77 µM, 46 µM, 1.4 µM and 0.014 µM.
Turning to `CCOC(=O)COc1cc(OCC(=O)OCC)c2c(c1)[n+]([O-])c1ccccc1[n+]2[O-]`, the IC50 at 24 h in data set [1] and in data set [2] was more than 200 µM each time. Further, the IC50 is 2 µM in the data set on MOLM-13 and 2.88 µM in data set [3].
On to `CCOC(=O)COc1cc(OC)c2c(c1)[n+]([O-])c1ccccc1[n+]2[O-]`, for which the figures for the IC50 (with MOLM-13; in data set [3]) were 10 µM and 0.25 µM, respectively.
As for `COc1cc(O)c2c(c1)[n+]([O-])c1ccccc1[n+]2[O-]`, the results for the IC50 at 24 h in data set [1] and in data set [2] were 38 µM and 81 µM, respectively. Moreover, the IC50 was 3.8 µM in the data set on MOLM-13 and 0.05 µM in data set [3].
On the same counts, the results for `COCOc1cc(O)c2c(c1)[n+]([O-])c1ccccc1[n+]2[O-]` are more than 100 µM, more than 50 µM, 5.2 µM and 0.11 µM.
On the same counts, the results for `COc1cc(OC(C)=O)c2c(c1)[n+]([O-])c1ccccc1[n+]2[O-]` are 36 µM, 55 µM, 6.5 µM and 0.08 µM.
For `CCOC(=O)COc1cc(O)c2c(c1)[n+]([O-])c1ccccc1[n+]2[O-]` the same measures were 194 µM, 89 µM, 5.7 µM and 0.17 µM.
Take `CC(=O)Oc1cc(OC(C)=O)c2c(c1)[n+]([O-])c1ccccc1[n+]2[O-]`: the IC50 amounted to 35 µM in the data set on MOLM-13 and 5 µM in data set [3].
